Data: ChEMBL document CHEMBL4118021, “Studies of TAK1-centered polypharmacology with novel covalent TAK1 inhibitors” (Bioorg Med Chem, 2017)
The source made the active and inactive calls. The calls are words filed in the database; no cut-off is given here.

Experiments:
[1] = target: V-type proton ATPase subunit B, brain isoform (Homo sapiens) (UniProt P21281); test: Binding affinity to ATP6V1B2 in human NCI-H23 cells at 1 uM by mass spectrometry based pull down assay; assay type: cell-based
[2] = target: High mobility group protein B2 (Homo sapiens) (UniProt P26583); test: Binding affinity to HMGB2 in human NCI-H358 cells at 1 uM by mass spectrometry based pull down assay; assay type: cell-based
[3] = target: Kinesin-like protein KIF1A (Homo sapiens) (UniProt Q12756); test: Binding affinity to KIF1A in human NCI-H23 cells at 1 uM by mass spectrometry based pull down assay; assay type: cell-based
[4] = target: Interleukin enhancer-binding factor 2 (Homo sapiens) (UniProt Q12905); test: Binding affinity to ILF2 in human NCI-H23 cells at 1 uM by mass spectrometry based pull down assay; assay type: cell-based
[5] = target: Proteasome subunit beta type-6 (Homo sapiens) (UniProt P28072); test: Binding affinity to PSMB6 in human NCI-H358 cells at 1 uM by mass spectrometry based pull down assay; assay type: cell-based
[6] = target: COP9 signalosome complex subunit 8 (Homo sapiens) (UniProt Q99627); test: Binding affinity to COPS8 in human NCI-H23 cells at 1 uM by mass spectrometry based pull down assay; assay type: cell-based
[7] = target: T1, 80S Ribosome (Homo sapiens) (UniProt P08865+P42677+P62753+P15880+P23396+P61247+P62701+P22090+P46782+P62081+P62241+P46781+P46783+P62280+P25398+P62277+P62263+P62841+P62244+P62249+P08708+P62269+P39019+P60866+P63220+P62266+P62847+P62851+P62854+P62979+P62857+P62273+P62861+P39023+P36578+P46777+Q02878+P18124+P62424+P62917+P32969+P27635+P62906+P62913+P30050+P26373+P40429+P50914+P61313+P18621+Q07020+Q02543+P84098+P46778+P35268+P62829+P62750+P83731+P61254+P61353+P46776+P46779+P47914+P62888+P62899+P62910+P49207+P42766+P18077+Q9Y3U8+P83881+P61927+P61513+P63173+P62891+P62945+P05388+P05386); test: Binding affinity to RPS11 in human NCI-H23 cells at 1 uM by mass spectrometry based pull down assay; assay type: cell-based
[8] = target: DNA mismatch repair protein Msh2 (Homo sapiens) (UniProt P43246); test: Binding affinity to MSH2 in human NCI-H358 cells at 1 uM by mass spectrometry based pull down assay; assay type: cell-based
[9] = target: T1, 80S Ribosome (Homo sapiens); test: Binding affinity to RPL19 in human NCI-H358 cells at 1 uM by mass spectrometry based pull down assay; assay type: cell-based
[10] = target: Mitogen-activated protein kinase 1 (Homo sapiens) (UniProt P28482); test: Binding affinity to MAPK1 in human NCI-H358 cells at 1 uM by mass spectrometry based pull down assay; assay type: cell-based
[11] = target: Importin-5 (Homo sapiens) (UniProt O00410); test: Binding affinity to IPO5 in human NCI-H23 cells at 1 uM by mass spectrometry based pull down assay; assay type: cell-based
NCI-H358 = test: Binding affinity to XRCC5 in human NCI-H358 cells at 1 uM by mass spectrometry based pull down assay; assay type: cell-based
NCI-H23 = test: Binding affinity to PSMA3 in human NCI-H23 cells at 1 uM by mass spectrometry based pull down assay; assay type: cell-based
[12] = target: Importin subunit alpha-1 (Homo sapiens) (UniProt P52292); test: Binding affinity to KPNA2 in human NCI-H358 cells at 1 uM by mass spectrometry based pull down assay; assay type: cell-based
[13] = target: Cytochrome c (Homo sapiens) (UniProt P99999); test: Binding affinity to CYCS in human NCI-H358 cells at 1 uM by mass spectrometry based pull down assay; assay type: cell-based
[14] = target: Protein disulfide-isomerase (Homo sapiens) (UniProt P07237); test: Binding affinity to P4HB in human NCI-H358 cells at 1 uM by mass spectrometry based pull down assay; assay type: cell-based
[15] = target: Phosphatidylinositol 3-kinase catalytic subunit type 3 (Homo sapiens) (UniProt Q8NEB9); test: Binding affinity to PIK3C3 in human NCI-H23 cells at 1 uM by mass spectrometry based pull down assay; assay type: cell-based
[16] = target: Leucine-rich PPR motif-containing protein, mitochondrial (Homo sapiens) (UniProt P42704); test: Binding affinity to LRPPRC in human NCI-H358 cells at 1 uM by mass spectrometry based pull down assay; assay type: cell-based
[17] = target: T2, Dual specificity mitogen-activated protein kinase kinase 3 (Homo sapiens) (UniProt P46734); test: Binding affinity to MAP2K3 in human NCI-H23 cells at 1 uM by mass spectrometry based pull down assay; assay type: cell-based
T2 sequence (whole entry): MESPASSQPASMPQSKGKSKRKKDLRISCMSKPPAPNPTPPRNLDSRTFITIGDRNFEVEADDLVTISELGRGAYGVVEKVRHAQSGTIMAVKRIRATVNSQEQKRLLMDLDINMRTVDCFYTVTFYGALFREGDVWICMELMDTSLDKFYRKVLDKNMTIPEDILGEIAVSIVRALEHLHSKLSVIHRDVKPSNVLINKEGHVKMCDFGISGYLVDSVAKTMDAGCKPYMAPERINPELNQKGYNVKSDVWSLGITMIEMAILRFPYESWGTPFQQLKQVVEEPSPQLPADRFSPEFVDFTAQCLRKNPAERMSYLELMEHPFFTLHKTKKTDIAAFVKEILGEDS

Plectin (Homo sapiens) = Plectin (Homo sapiens) (UniProt Q15149); test: Binding affinity to PLEC in human NCI-H358 cells at 1 uM by mass spectrometry based pull down assay; assay type: cell-based
[18] = target: Platelet-derived growth factor receptor alpha (Homo sapiens) (UniProt P16234); test: Inhibition of human PDGFRA (575 to 1002 residues) expressed in mammalian expression system assessed as enzyme activity at 1 uM by KINOMEScan assay relative to control; set-up: scale not given: the % may be the effect or the level left
Summary of the method: (§1)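 In vitro ATP-site competition binding assay across a panel of 456 kinases, with compound tested at 1 and 10 μM.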

[19] = target: Vascular endothelial growth factor receptor 2 (Homo sapiens) (UniProt P35968); test: Inhibition of human VEGFR2 (787 to 1253 residues) expressed in mammalian expression system assessed as enzyme activity at 1 uM by KINOMEScan assay relative to control; set-up: scale not given: the % may be the effect or the level left; summary of the method: as §1
[20] = target: Inhibitor of nuclear factor kappa-B kinase subunit epsilon (Homo sapiens) (UniProt Q14164); test: Inhibition of IKKe in human SKCO1 cells at 1 uM after 4 hrs using biotin labeled DIKPGNIMR probe by mass-spectrometric analysis relative to control; assay type: cell-based
[21] = target: Hepatocyte growth factor receptor (Homo sapiens) (UniProt P08581); test: Inhibition of MET in human SKCO1 cells at 1 uM after 4 hrs using biotin labeled TGAKLPVK probe by mass-spectrometric analysis relative to control; assay type: cell-based

Sequence of Phosphatidylinositol 3-kinase catalytic subunit type 3 (Homo sapiens) (Q8NEB9 whole entry): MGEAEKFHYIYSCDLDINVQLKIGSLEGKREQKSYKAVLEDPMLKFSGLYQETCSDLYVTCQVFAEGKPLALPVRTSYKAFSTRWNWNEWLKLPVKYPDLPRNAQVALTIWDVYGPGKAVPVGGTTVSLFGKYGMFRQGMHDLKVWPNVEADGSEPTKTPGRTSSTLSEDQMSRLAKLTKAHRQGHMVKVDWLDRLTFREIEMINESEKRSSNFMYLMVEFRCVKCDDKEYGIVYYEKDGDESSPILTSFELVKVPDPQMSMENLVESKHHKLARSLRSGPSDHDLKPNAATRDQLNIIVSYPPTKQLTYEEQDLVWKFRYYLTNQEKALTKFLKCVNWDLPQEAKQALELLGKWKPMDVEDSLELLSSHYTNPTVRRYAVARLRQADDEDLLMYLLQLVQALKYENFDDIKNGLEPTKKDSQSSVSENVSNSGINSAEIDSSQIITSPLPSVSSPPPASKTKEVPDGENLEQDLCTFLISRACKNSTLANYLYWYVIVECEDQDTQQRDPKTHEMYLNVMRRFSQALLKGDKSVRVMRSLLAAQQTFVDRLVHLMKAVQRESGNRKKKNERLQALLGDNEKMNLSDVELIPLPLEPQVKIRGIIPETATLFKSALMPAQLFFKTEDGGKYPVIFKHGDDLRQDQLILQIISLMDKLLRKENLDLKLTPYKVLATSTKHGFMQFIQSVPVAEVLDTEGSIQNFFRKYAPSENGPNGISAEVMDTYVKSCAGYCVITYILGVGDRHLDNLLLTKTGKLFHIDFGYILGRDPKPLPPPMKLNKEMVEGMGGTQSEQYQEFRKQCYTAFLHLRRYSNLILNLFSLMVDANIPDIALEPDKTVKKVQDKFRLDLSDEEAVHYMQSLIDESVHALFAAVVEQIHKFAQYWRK
Sequence of V-type proton ATPase subunit B, brain isoform (Homo sapiens) (P21281 whole entry, canonical isoform): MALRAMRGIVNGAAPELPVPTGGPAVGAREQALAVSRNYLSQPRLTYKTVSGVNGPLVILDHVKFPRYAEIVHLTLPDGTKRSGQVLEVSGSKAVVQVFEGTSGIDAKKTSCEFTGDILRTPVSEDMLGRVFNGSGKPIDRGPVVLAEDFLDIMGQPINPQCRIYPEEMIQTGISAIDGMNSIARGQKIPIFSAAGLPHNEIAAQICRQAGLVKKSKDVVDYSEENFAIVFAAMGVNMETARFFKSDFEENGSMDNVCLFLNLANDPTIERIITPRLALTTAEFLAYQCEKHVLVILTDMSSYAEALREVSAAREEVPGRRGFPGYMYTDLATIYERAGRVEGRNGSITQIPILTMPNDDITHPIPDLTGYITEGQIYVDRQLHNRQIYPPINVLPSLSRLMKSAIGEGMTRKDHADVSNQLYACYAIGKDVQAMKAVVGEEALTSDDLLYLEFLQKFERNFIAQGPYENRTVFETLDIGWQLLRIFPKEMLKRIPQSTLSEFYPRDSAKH
Sequence of Mitogen-activated protein kinase 1 (Homo sapiens) (P28482 whole entry): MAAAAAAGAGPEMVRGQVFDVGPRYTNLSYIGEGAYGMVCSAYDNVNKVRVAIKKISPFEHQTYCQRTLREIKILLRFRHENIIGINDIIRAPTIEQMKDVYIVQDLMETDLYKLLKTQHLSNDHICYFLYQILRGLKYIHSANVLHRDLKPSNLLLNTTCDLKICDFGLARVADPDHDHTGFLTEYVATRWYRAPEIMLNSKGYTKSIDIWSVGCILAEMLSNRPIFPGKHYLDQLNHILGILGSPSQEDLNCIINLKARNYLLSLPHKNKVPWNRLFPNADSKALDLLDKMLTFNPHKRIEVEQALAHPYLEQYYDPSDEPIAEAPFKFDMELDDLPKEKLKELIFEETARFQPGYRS
Sequence of Inhibitor of nuclear factor kappa-B kinase subunit epsilon (Homo sapiens) (Q14164 whole entry): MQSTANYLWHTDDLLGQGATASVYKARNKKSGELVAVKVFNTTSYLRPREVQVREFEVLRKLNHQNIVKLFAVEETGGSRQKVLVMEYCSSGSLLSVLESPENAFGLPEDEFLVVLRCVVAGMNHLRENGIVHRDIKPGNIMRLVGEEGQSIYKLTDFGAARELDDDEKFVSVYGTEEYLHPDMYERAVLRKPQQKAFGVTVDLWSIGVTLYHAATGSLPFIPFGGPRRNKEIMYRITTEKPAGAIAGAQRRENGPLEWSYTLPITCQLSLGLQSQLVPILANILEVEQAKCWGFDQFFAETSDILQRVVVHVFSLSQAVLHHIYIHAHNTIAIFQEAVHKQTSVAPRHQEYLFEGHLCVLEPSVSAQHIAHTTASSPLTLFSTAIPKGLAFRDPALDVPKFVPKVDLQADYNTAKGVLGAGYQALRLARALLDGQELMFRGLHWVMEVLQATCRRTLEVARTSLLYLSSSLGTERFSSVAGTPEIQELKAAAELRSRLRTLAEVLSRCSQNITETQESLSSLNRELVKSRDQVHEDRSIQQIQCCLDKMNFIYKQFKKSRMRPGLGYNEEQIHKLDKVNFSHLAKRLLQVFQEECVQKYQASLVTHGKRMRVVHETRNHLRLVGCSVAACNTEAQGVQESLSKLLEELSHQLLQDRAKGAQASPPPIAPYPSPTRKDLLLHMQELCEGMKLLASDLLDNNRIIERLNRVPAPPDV
Sequence of Proteasome subunit beta type-6 (Homo sapiens) (P28072 whole entry): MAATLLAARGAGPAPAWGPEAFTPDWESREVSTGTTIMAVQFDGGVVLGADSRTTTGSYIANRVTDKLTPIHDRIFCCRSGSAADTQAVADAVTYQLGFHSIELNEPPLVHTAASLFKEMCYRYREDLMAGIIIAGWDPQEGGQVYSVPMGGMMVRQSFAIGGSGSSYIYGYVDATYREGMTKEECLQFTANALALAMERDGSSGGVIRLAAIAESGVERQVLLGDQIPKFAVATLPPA
Sequence of COP9 signalosome complex subunit 8 (Homo sapiens) (Q99627 whole entry, one chain of several): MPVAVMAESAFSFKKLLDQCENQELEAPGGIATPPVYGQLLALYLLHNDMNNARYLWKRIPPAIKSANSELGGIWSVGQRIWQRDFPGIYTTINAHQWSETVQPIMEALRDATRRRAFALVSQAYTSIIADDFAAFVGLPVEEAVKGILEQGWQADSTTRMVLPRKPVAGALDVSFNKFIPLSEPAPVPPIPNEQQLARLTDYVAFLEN
Sequence of Cytochrome c (Homo sapiens) (P99999 whole entry): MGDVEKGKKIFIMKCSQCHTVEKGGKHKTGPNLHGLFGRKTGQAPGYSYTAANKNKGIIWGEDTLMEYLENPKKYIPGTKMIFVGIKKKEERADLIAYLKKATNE
Sequence of Platelet-derived growth factor receptor alpha (Homo sapiens) (P16234 whole entry, the tested form may be a part): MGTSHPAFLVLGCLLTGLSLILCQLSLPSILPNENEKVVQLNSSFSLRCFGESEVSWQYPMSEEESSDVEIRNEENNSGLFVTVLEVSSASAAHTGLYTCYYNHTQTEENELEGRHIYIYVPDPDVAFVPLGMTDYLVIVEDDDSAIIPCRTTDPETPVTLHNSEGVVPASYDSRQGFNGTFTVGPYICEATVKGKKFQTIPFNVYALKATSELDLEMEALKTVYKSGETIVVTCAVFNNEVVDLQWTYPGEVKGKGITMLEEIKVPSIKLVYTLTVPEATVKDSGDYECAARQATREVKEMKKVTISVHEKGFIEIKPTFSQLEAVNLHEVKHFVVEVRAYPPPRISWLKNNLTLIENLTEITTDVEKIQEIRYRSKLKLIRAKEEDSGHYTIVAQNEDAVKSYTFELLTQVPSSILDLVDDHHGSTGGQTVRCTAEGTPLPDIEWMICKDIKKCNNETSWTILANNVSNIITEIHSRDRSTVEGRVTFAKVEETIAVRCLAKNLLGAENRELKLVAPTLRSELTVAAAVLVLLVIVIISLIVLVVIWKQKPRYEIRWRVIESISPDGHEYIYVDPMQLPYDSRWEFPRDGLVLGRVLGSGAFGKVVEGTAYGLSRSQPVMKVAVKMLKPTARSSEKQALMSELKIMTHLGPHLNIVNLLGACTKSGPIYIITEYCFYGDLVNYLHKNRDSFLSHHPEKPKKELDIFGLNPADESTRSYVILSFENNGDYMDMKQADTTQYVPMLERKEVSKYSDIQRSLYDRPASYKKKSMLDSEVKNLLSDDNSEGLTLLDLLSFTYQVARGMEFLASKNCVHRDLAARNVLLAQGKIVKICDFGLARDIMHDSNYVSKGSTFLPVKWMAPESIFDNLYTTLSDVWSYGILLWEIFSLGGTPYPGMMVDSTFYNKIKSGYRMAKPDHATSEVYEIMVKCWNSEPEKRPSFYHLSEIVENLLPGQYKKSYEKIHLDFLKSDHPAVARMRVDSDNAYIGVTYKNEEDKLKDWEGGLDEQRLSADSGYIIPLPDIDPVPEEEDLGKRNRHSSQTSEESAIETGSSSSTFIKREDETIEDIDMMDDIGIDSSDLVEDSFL
Sequence of Protein disulfide-isomerase (Homo sapiens) (P07237 18-508 limits assumed): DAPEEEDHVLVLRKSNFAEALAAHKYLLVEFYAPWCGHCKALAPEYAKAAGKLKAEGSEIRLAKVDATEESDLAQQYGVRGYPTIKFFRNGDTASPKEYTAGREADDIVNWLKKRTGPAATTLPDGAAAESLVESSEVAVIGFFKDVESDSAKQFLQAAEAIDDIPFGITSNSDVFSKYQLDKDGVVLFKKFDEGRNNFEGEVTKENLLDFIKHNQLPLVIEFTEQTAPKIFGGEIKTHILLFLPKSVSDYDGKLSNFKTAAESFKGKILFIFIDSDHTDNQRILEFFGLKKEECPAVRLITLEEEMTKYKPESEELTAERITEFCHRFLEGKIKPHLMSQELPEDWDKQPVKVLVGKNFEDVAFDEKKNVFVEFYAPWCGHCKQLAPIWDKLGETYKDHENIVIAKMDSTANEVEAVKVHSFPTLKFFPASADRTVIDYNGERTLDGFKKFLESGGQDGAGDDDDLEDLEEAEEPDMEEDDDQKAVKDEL
Sequence of High mobility group protein B2 (Homo sapiens) (P26583 whole entry): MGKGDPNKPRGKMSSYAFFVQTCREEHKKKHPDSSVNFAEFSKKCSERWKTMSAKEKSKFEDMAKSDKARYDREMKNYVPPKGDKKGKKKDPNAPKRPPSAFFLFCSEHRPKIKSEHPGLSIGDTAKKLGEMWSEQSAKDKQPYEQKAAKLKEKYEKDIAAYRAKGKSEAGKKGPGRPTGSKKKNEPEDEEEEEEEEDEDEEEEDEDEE

With `C=CC(=O)Nc1ccccc1Nc1nc(Nc2ccc(N3CCN(CCOCCOCCOCCNC(=O)CCCC[C@@H]4SC[C@@H]5NC(=O)N[C@@H]54)CC3)cc2)ncc1Cl` the Activity [1] was “Active”, the Activity [2] was “Active” and the Activity [3] was “Active”. The Activity [4] was “Active”, the Activity [5] was “Active” and the Activity [6] was “Active”. The Activity [7] was “Active”, the Activity [8] was “Active” and the Activity [9] was “Active”. For the same compound, the Activity [10] was “Active”, the Activity [11] was “Active” and the Activity (NCI-H358) was “Active”. For the same compound, the Activity (NCI-H23) was “Active”, the Activity [12] was “Active” and the Activity [13] was “Active”. The Activity [14] was “Active”, the Activity [15] was “Active” and the Activity [16] was “Active”. For the same compound, the Activity [17] was “Active” and the Activity (Plectin (Homo sapiens)) was “Active”.

`COc1cc(O)c2c(c1)/C=C/C[C@H](O)[C@H](O)C(=O)/C=C\C[C@H](C)OC2=O` was tested, and the Activity [18] was 44% and the Activity [19] was 78%.

With `C=CC(=O)Nc1ccccc1Nc1nc(Nc2ccc(N3CCN(C)CC3)cc2)ncc1Cl` the inhibition [20] was 59.3%.

`C=CC(=O)Nc1ccccc1Oc1nc(Nc2cnn(CCOC)c2)ncc1Cl` was tested, and the inhibition [21] was -1.9%.
